In ChEMBL document CHEMBL4392849, “Design, synthesis, evaluation and molecular modeling study of 4-N-phenylaminoquinolines for Alzheimer disease treatment” (Bioorg Med Chem Lett, 2019):

Assays:
[1] = molecular target: Acetylcholinesterase (Electrophorus electricus, UniProt O42275); assay: Inhibition of electric eel AChE using acetylthiocholine iodide as substrate preincubated for 15 mins followed by substrate addition by Ellman's method
[2] = molecular target: Cholinesterase (Equus caballus, UniProt P81908); assay: Inhibition of equine serum BChE using butyrylthiocholine iodide as substrate preincubated for 15 mins followed by substrate addition by Ellman's method; format: single protein
Chain of Cholinesterase (P81908 whole entry): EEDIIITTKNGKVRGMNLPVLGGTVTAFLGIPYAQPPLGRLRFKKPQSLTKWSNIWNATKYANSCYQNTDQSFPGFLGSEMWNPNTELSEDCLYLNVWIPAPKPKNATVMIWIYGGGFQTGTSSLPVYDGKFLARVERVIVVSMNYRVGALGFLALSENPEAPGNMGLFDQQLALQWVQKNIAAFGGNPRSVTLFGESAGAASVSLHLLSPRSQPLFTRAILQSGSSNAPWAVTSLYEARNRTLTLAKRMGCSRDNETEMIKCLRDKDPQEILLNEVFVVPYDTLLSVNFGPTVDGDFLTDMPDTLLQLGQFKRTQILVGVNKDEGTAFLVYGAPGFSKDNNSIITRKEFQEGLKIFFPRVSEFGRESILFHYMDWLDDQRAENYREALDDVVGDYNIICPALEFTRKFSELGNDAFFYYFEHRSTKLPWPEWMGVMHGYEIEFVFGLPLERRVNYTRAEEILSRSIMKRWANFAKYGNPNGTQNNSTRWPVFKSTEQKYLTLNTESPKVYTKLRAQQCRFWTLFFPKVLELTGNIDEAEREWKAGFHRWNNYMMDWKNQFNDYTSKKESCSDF
How it was run: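 Ellman method run at pH 8.0 in 0.1 M sodium phosphate buffer. Compounds come from 10 mM DMSO stocks diluted in buffer. Enzyme solution is 0.05 U/ml and DTNB stock is 10 mM. These are held 15 min at 25°C, then 7.5 mM butyrylthiocholine iodide stock is added. Percent inhibition comes from hydrolysis rate with versus without inhibitor.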

Chain of Acetylcholinesterase (O42275 whole entry): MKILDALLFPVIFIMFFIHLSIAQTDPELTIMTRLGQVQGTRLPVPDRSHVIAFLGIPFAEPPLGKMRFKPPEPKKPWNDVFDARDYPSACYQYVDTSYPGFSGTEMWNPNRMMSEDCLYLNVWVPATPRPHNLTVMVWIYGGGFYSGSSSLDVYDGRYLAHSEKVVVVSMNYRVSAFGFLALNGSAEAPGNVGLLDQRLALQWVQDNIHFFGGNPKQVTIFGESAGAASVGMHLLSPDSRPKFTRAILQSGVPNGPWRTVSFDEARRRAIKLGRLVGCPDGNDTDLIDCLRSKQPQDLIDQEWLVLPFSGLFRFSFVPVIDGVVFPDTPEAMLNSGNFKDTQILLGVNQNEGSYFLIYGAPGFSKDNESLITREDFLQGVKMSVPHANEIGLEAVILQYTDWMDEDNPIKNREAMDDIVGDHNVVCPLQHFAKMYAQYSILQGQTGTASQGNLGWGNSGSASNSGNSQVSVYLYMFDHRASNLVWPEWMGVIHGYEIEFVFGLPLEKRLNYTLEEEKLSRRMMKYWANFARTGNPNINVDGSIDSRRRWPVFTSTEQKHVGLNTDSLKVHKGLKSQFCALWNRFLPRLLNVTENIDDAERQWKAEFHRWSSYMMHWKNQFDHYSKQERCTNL

Question: With `COc1cc2c(Nc3ccc(O)cc3)c([N+](=O)[O-])cnc2cc1OCCCN(C)Cc1ccccc1` as the compound, how does the IC50 [1] read?
Answer: 0.74 µM

Question: And the IC50 [2]?
Answer: 17.4 µM

Question: For `COc1cc2c(Nc3ccccc3)c([N+](=O)[O-])cnc2cc1OCCCN(C)Cc1ccccc1`, which IC50 [1] is on record?
Answer: 0.65 µM

Question: And the IC50 [2]?
Answer: 10.1 µM

Question: With `COc1cc2c(Nc3cccc(C)c3)c([N+](=O)[O-])cnc2cc1OCCCN(C)Cc1ccccc1` as the compound, how does the IC50 [1] read?
Answer: 1.86 µM

Question: And the IC50 [2]?
Answer: 2.78 µM

Question: What does the source list for `COc1ccc(Nc2c([N+](=O)[O-])cnc3cc(OCCCN(C)Cc4ccccc4)c(OC)cc23)cc1`?
Answer: IC50 [1]: 10.9 µM; IC50 [2]: 50.4 µM

Question: Which results are given for `COc1ccccc1Nc1c([N+](=O)[O-])cnc2cc(OCCCN(C)Cc3ccccc3)c(OC)cc12`?
Answer: IC50 [1]: 7.9 µM; IC50 [2]: 8.67 µM

Question: For `COc1cc2c(Nc3ccc(Cl)cc3)c([N+](=O)[O-])cnc2cc1OCCC[n+]1ccccc1`, which IC50 [1] is on record?
Answer: 0.92 µM

Question: And the IC50 [2]?
Answer: 14.2 µM

Question: `COc1cc2c(Nc3ccccc3C)c([N+](=O)[O-])cnc2cc1OCCCN(C)Cc1ccccc1` was tested. Which IC50 [1] did it give?
Answer: 10.1 µM

Question: And the IC50 [2]?
Answer: 29.7 µM

Question: What does the source list for `COc1cc2c(Nc3cccc(O)c3)c([N+](=O)[O-])cnc2cc1OCCCN(C)Cc1ccccc1`?
Answer: IC50 [1]: 0.71 µM; IC50 [2]: 10.8 µM

Question: Which results are given for `COc1cc2c(Nc3ccc(C)cc3)c([N+](=O)[O-])cnc2cc1OCCCN(C)Cc1ccccc1`?
Answer: IC50 [1]: 11.8 µM; IC50 [2]: 73.6 µM

Question: `COc1cc2c(Nc3ccc(Cl)cc3)c([N+](=O)[O-])cnc2cc1OCCCN(C)Cc1ccccc1` was tested. Which IC50 [1] did it give?
Answer: 1.88 µM

Question: And the IC50 [2]?
Answer: 17.4 µM

Question: For `COc1cc2c(Nc3cccc(C(F)(F)F)c3)c([N+](=O)[O-])cnc2cc1OCCCN(C)Cc1ccccc1`, which IC50 [1] is on record?
Answer: 7.78 µM

Question: And the IC50 [2]?
Answer: 55.4 µM

Question: For `COc1cc2c(Nc3cccc(Cl)c3)c([N+](=O)[O-])cnc2cc1OCCCN(C)Cc1ccccc1`, which IC50 [1] is on record?
Answer: 0.83 µM

Question: And the IC50 [2]?
Answer: 15.2 µM

Question: How did the IC50 [1] turn out when `COc1cccc(Nc2c([N+](=O)[O-])cnc3cc(OCCCN(C)Cc4ccccc4)c(OC)cc23)c1` was run?
Answer: 1.72 µM

Question: What about the IC50 [2] of the same compound?
Answer: 9.19 µM

Question: What does the source list for `COc1cc2c(Nc3ccccc3Cl)c([N+](=O)[O-])cnc2cc1OCCCN(C)Cc1ccccc1`?
Answer: IC50 [1]: 0.86 µM; IC50 [2]: 2.65 µM

Question: What does the source list for `COc1cc2c(Nc3ccc(Cl)cc3Cl)c([N+](=O)[O-])cnc2cc1OCCCN(C)Cc1ccccc1`?
Answer: IC50 [1]: 1.85 µM; IC50 [2]: 58.7 µM
